Data: ChEMBL document CHEMBL1127827, “In vivo inhibition of cathepsin B by peptidyl (acyloxy)methyl ketones” (J Med Chem, 1994)

Key:
Cathepsin B (Bos taurus) = Cathepsin B (Bos taurus) (UniProt P07688); test: Rate of cathepsin B inactivation in vitro in bovine spleen; format: tissue-based
In short: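 Purified bovine spleen cathepsin B; continuous fluorometric assay in 0.1 M potassium phosphate, 1.25 mM EDTA, 1 mM dithiothreitol, pH 6.0, 25 °C; second-order inactivation rate constant k/K (M-1 s-1) determined.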

Rattus norvegicus [1] = test: Percentage of control was measured on rat liver cathepsin B by a single oral dose of 50 mg/kg; format: functional
In short: (§1)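 Rats dosed once by gavage with compound suspended in CMC; livers taken 4-5 h postdose, frozen, homogenized and centrifuged; supernatant cathepsin B activity read with Z-Arg-Arg-NMec at pH 6.0, 37 °C, 30 min, quenched with chloroacetate/acetate pH 4.3; specific activity given as % of vehicle control, two dilutions in triplicate, 4-5 animals per group.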

Rattus norvegicus [2] = test: Percentage of control was measured on rat liver cathepsin B by a single oral dose.(dose =50 mg/kg); format: functional; in short: as §1
Rattus norvegicus [3] = test: Percentage of control was measured on rat liver cathepsin B by a single intraperitoneal dose.(dose =10 mg/kg); format: functional
In short: (§2)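 Female Lewis rats, single intraperitoneal dose as CMC suspension; livers removed 4-5 h postdose, frozen homogenate supernatant assayed fluorimetrically with Z-Arg-Arg-NMec in 0.1 M KH2PO4 pH 6.0, 1 mM EDTA, 1 mM DTT, 37 °C 30 min; protein-normalized activity as % of CMC control; two dilutions in triplicate per animal, 4-5 animals per group.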

Rattus norvegicus [4] = test: Percent inhibition was measured on rat liver cathepsin B by a single subcutaneous dose of 20 mg/kg
[5] = Half-life measured in in vitro Cathepsin B assay in human plasma; format: ADME, cell-free
Rattus norvegicus [6] = test: Percent inhibition was measured on rat spleen cathepsin B by a single subcutaneous dose of 20 mg/kg
Rattus norvegicus [7] = test: Percent inhibition was measured on rat heart cathepsin B by a single subcutaneous dose of 20 mg/kg
Rattus norvegicus [8] = test: Percentage of control was measured on rat liver cathepsin B by a single intraperitoneal dose of 10 mg/kg; format: functional; in short: as §2
Rattus norvegicus [9] = test: ED50 value was determined for rat liver at 20h postdose by subcutaneous administration; format: functional; conditions: sc
In short: (§3)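 Female Lewis rats (150-200 g, usually four per group), single subcutaneous dose suspended in CMC; heart, liver or skeletal muscle harvested 20 h postdose, frozen in liquid nitrogen, homogenized, clarified at 15000g. Cathepsin B measured as Z-Arg-Arg-NMec (20 μM solution) hydrolysis, pH 6.0, 37 °C 30 min, fluorescence ex 340/em 460; specific activity as % of vehicle control; ED50 from dose-response.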

[10] = Half-life measured in rat plasma
Rattus norvegicus [11] = test: ED50 value was determined for rat skeletal muscle at 20h postdose by subcutaneous administration; format: functional; conditions: Muscle tissue, sc; in short: as §3
Rattus norvegicus [12] = test: Percent inhibition was measured on rat skeletal tissue cathepsin B by a single subcutaneous dose of 20 mg/kg
Rattus norvegicus [13] = test: ED50 value was determined for rat heart at 20h postdose by subcutaneous administration; format: functional; conditions: sc; in short: as §3
Rattus norvegicus [14] = test: Percent inhibition was measured on rat pancreas cathepsin B by a single subcutaneous dose of 20 mg/kg
Rattus norvegicus [15] = test: Percentage of control was measured on rat liver cathepsin B by a single oral dose.(dose =100 mg/kg); format: functional; in short: as §1
Rattus norvegicus [16] = test: Percentage of control was measured on rat liver cathepsin B by a single intraperitoneal dose.(dose =100 mg/kg); format: functional; in short: as §2

SMILES	k/K (Cathepsin B (Bos taurus)) [M⁻¹ s⁻¹]	Control (Rattus norvegicus [1]) [%]	Control (Rattus norvegicus [2]) [%]	further results
Cc1cc(C)c(C(=O)OCC(=O)CNC(=O)[C@H](Cc2ccccc2)NC(=O)CCC(=O)O)c(C)c1	700	49	–	–
Cc1cc(C)c(C(=O)OCC(=O)[C@@H](C)NC(=O)[C@H](Cc2ccccc2)NC(=O)c2ccc(C(=O)NS(=O)(=O)c3ccccc3)cc2)c(C)c1	2500	–	62	Control (Rattus norvegicus [3]): 68%
COC(=O)CCC(=O)N[C@@H](Cc1ccccc1)C(=O)N[C@H](C)C(=O)COC(=O)c1c(C)cc(C)cc1C	4000	–	50	Control (Rattus norvegicus [3]): 38%
CC(NC(=O)[C@H](Cc1ccccc1)NC(=O)OCc1ccccc1)C(=O)CF (some centres not stated)	21000	7	–	–
CC(C)C[C@H](NC(=O)[C@H]1O[C@@H]1C(=O)O)C(=O)NCCCCN=C(N)N [E-64]	–	–	–	Control (Rattus norvegicus [8]): 24%
Cc1c(C)c(C(=O)OCC(=O)[C@H](C)NC(=O)[C@H](Cc2ccccc2)NC(=O)OCc2ccccc2)c(C)c(C)c1C(=O)O	63000	79	–	Control (Rattus norvegicus [8]): 53%

Second part, led by results:

k/K (Cathepsin B (Bos taurus)) [M⁻¹ s⁻¹]	SMILES	Control (Rattus norvegicus [1]) [%]	Control (Rattus norvegicus [2]) [%]	further results
1000	Cc1cc(C)c(C(=O)OCC(=O)[C@@H](C)NC(=O)[C@H](Cc2ccccc2)NC(=O)CCC(=O)O)c(C)c1	–	31	Control (Rattus norvegicus [3]): 23%
230000	Cc1cc(C)c(C(=O)OCC(=O)[C@H](CCCCN)NC(=O)[C@H](Cc2ccccc2)NC(=O)OCc2ccccc2)c(C)c1.Cl	11	–	Inhibition % (Rattus norvegicus [4]): 96%; half-life [5]: > 33 h; Inhibition % (Rattus norvegicus [6]): 98%; Inhibition % (Rattus norvegicus [7]): 94%; Control (Rattus norvegicus [8]): 4%; ED50 (Rattus norvegicus [9]): 2.4 mg/kg; half-life [10]: 1.6 h; ED50 (Rattus norvegicus [11]): 1 mg/kg; Inhibition % (Rattus norvegicus [12]): 72%; ED50 (Rattus norvegicus [13]): ~0.1 mg/kg; Inhibition % (Rattus norvegicus [14]): 96%
9900	Cc1cc(C)c(C(=O)OCC(=O)CNC(=O)[C@H](Cc2ccccc2)NC(=O)OCc2ccccc2)c(C)c1	–	29	–
170000	COc1ccc(C[C@H](NC(=O)OCc2ccccc2)C(=O)N[C@@H](CCCCN)C(=O)COC(=O)c2c(C)cc(C)cc2C)cc1.O=C(O)C(F)(F)F	30	–	–
14000	Cc1cc(C)c(C(=O)OCC(=O)[C@@H](C)NC(=O)[C@H](Cc2ccccc2)NC(=O)OCc2ccccc2)c(C)c1	–	–	Control (Rattus norvegicus [15]): 78%; Control (Rattus norvegicus [16]): 69%
